# According to ChEMBL document CHEMBL1153450, “Ligustrazine derivatives. Part 3: Design, synthesis and evaluation of novel acylpiperazinyl derivatives as potential cerebrocardiac vascular agents” (Bioorg Med Chem, 2009):
# What was measured:
# [1] = system: ECV-304; experiment: Protection against hydrogen peroxide-induced cell damage in human ECV304 cells treated 30 mins before hydrogen peroxide challenge measured after 6 hrs; assay type: functional, cell-based
# Summary of the method: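 ECV-304 cells grown 24 h, then given fresh medium with compound at 12.5, 25, 50, 100 or 200 µM. After 0.5 h, 150 µM H2O2 added, then 6 h further incubation. Read-out is absorbance at 570 nm, mean ± SEM, n = 6. Proliferation rate = (OD compd − OD H2O2)/(OD control − OD H2O2) × 100%. EC50 derived by a pEC50 summation formula over proliferation rates.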
# [2] = Antiplatelet activity in rabbit platelets assessed as inhibition of ADP-induced platelet aggregation at 200 uM by aggregometer; assay type: functional, Oryctolagus cuniculus; parameters: scale not given: the % may be the effect or the level left
# Summary of the method: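 Rabbit blood anticoagulated with 3.8% trisodium citrate (0.3 ml per 2.7 ml blood). ADP and compound (200 µM) added in sequence, with blank and ADP-control cuvettes. Platelet-rich plasma from 270 g/5 min spin, platelet-poor plasma from 1000 g/10 min spin. Aggregation read on aggregometer and reported as mean aggregation rate A% (n = 6).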
# [3] = Half life in human; assay type: ADME, organism-based; details: in vivo
half-life [3] [h],Compound,EC50 [1] [µM],Activity [2] [%]
,Cc1nc(C)c(CN2CCN(C(=O)Cc3ccc([N+](=O)[O-])cc3)CC2)nc1C,377,18.24
,Cc1nc(C)c(CN2CCN(C(=O)c3cc([N+](=O)[O-])cc([N+](=O)[O-])c3)CC2)nc1C,179,15.67
,Cc1nc(C)c(CN2CCN(C(=O)C(=O)c3ccccc3)CC2)nc1C,304,26.11
,Cc1nc(C)c(CN2CCN(C(=O)c3ccncc3)CC2)nc1C,29.7,6.07
,Cc1nc(C)c(CN2CCN(C(=O)C(C)(C)Oc3ccc(Cl)cc3)CC2)nc1C,,13.68
,Cc1nc(C)c(CN2CCN(C(=O)c3cccc(Cl)c3)CC2)nc1C,121,24.74
,Cc1nc(C)c(CN2CCN(C(=O)c3ccc(I)cc3)CC2)nc1C,125,25.17
,Cc1nc(C)c(CN2CCN(C(=O)CCl)CC2)nc1C,148,24.89
,Cc1nc(C)c(CN2CCN(C(=O)c3ccco3)CC2)nc1C,37.6,21.76
,COc1ccc(C(=O)N2CCN(Cc3nc(C)c(C)nc3C)CC2)cc1OC,170,29.06
,Cc1nc(C)c(CN2CCN(C(=O)c3ccc([N+](=O)[O-])cc3)CC2)nc1C,462,28.64
,Cc1nc(C)c(CN2CCN(C(=O)c3ccc(Cl)cc3Cl)CC2)nc1C,249,16.08
,Cc1nc(C)c(CN2CCN(C(=O)c3ccccc3I)CC2)nc1C,67.8,25.45
,Cc1nc(C)c(CN2CCN(C(=O)c3ccccc3)CC2)nc1C,241,28.46
,COc1cccc(/C=C/C(=O)N2CCN(Cc3nc(C)c(C)nc3C)CC2)c1OC,340,8.78
,COc1ccccc1C(=O)N1CCN(Cc2nc(C)c(C)nc2C)CC1,249,24.27
,Cc1nc(C)c(CN2CCN(C(=O)/C=C/c3cccc([N+](=O)[O-])c3)CC2)nc1C,422,13.07

half-life [3] [h],Compound,EC50 [1] [µM],Activity [2] [%]
,CC(=O)Oc1ccccc1C(=O)N1CCN(Cc2nc(C)c(C)nc2C)CC1,159,3.02
2.89,Cc1nc(C)c(C)nc1C [LIGUSTRAZINE],154,7.86
,CCOC(=O)N1CCN(Cc2nc(C)c(C)nc2C)CC1,76.6,15.25
,Cc1nc(C)c(CN2CCN(C(=O)c3cccnc3)CC2)nc1C,220,5.08
,COc1ccc(OC)c(/C=C/C(=O)N2CCN(Cc3nc(C)c(C)nc3C)CC2)c1,376,9.78
,Cc1nc(C)c(CN2CCN(S(=O)(=O)c3ccccc3)CC2)nc1C,480,24.49
,COc1cc(/C=C/C(=O)N2CCN(Cc3nc(C)c(C)nc3C)CC2)ccc1OC(C)=O,,5.84
,Cc1nc(C)c(CN2CCN(C(=O)CCc3ccccc3)CC2)nc1C,150,13.29
,Cc1nc(C)c(CN2CCN(C(=O)c3ccccc3Cl)CC2)nc1C,161,27.24
,Cc1nc(C)c(CN2CCN(S(C)(=O)=O)CC2)nc1C,162,33.51
,Cc1nc(C)c(CN2CCN(C(=O)c3ccccc3O)CC2)nc1C,6.13,16.71
,COc1ccc(/C=C/C(=O)N2CCN(Cc3nc(C)c(C)nc3C)CC2)cc1OC,282,6.13
,Cc1nc(C)c(CN2CCN(C(=O)c3ccc(Cl)cc3)CC2)nc1C,208,25.62
,Cc1ccc(S(=O)(=O)N2CCN(Cc3nc(C)c(C)nc3C)CC2)cc1,,25.13
,COc1cc(C(=O)N2CCN(Cc3nc(C)c(C)nc3C)CC2)cc(OC)c1OC,88.7,14.26
,Cc1nc(C)c(CN2CCN(C(=O)Cc3ccccc3)CC2)nc1C,189,25.59
,COc1ccc(C(=O)N2CCN(Cc3nc(C)c(C)nc3C)CC2)cc1,210,26.06
